Source: publication PMC7376976 (Bioorganic & medicinal chemistry letters, 2020)

What was measured:
ΔFosB homodimer = molecular target: T1, ΔFosB homodimer (Homo sapiens, UniProt P53539); type: binding
T1 sequence (P53539 1-237 isoform P53539-11): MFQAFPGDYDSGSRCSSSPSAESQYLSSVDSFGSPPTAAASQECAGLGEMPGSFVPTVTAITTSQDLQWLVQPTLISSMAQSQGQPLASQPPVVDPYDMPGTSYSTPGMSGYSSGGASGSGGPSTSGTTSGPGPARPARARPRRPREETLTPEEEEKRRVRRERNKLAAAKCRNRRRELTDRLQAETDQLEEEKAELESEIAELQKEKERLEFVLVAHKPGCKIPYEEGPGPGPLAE
How it was run: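 Test compound serially diluted (10 concentrations, 0–200 μM, quadruplicate). Annealed 19-mer cdk5 AP-1 duplex, TAMRA-labelled at both 5′ ends, added at 25 nM in 20 mM HEPES pH 7.5, 50 mM NaCl for 5 min. ΔFosB then added at 320 nM (as monomers) for 15 min. FP read at excitation 530 or 540 nm, emission 590 nm. Four-parameter IC50; mean ± SD of two independent days.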

ΔFosB/JunD heterodimer = molecular target: T2, ΔFosB/JunD heterodimer (Homo sapiens, UniProt P17535+P53539); type: binding
T2 sequence (P53539 1-237 isoform P53539-11): T1 sequence (P53539 1-237 isoform P53539-11)
T2 sequence (P17535 1-347): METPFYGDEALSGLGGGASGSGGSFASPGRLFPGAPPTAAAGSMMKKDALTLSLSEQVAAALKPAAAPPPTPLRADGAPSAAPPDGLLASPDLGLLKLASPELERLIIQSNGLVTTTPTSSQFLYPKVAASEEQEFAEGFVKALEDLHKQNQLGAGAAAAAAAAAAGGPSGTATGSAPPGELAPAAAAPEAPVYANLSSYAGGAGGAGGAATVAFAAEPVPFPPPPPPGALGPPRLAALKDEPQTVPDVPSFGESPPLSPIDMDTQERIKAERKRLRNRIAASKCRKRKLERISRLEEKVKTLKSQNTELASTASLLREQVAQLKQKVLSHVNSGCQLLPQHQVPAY
How it was run: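 Annealed 19-mer cdk5 AP-1 duplex, TAMRA-labelled at both 5′ ends, used at 25 nM in 20 mM HEPES pH 7.5, 150 mM NaCl. Added to test compound (10 concentrations, 0–200 μM, quadruplicate) for 5 min, then ΔFosB/JunD at 280 nM (as monomers) for 15 min. FP read at excitation 530/540 nm, emission 590 nm. Oligo-only wells set 100% inhibition. Four-parameter IC50; mean ± SD of two days.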

Row | activity in FP-assay against ΔFosB homodimers (in words) (ΔFosB homodimer) | activity in FP-assay against ΔFosB/JunD heterodimers (in words) (ΔFosB/JunD heterodimer) | Compound
1 | lacked significant activity | lacked significant activity | COc1cccc2c1NC(C(=O)O)C1CCCC21 (stereo not shown) [Compound 14]
2 | lacked activity | lacked activity | COc1cc(OC)c2c(C(=O)O)nc3c(OC)cccc3c2c1 [Compound 25]
3 | lacked significant activity | lacked significant activity | COc1cccc2c1N(C(C)=O)C(C(=O)O)C1CC=CC21 (stereo not shown) [Compound 13]
4 | little activity even at 100 μM or higher | little activity even at 100 μM or higher | Cc1cccc2c3c(c(C(=O)O)nc12)CCC3 [Compound 21]
5 | little activity even at 100 μM or higher | little activity even at 100 μM or higher | CCOC(=O)c1nc2c(C)cccc2c2c1CCC2 [Compound 20]
